This is a sample that favours compounds with a hit; in the whole collection about 3.7% have one here.
Kir21 block: Kir2.1 (mouse) channel inhibition; P35561; HEK293-Kir2.1, FluxOR thallium flux fluorescence; stronger effect = lower value; B-score at 10 µM; actives 0.85% (n = 310,000); AID 1672;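 active = fluorescence ratio B-score at or below minus 3 SD of library scores, with starting-brightness B-score within 2 SD, cut at about -4.2 in these data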;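 also: channel flux triggered by added potassium and thallium sulfate stimulus; B-score of peak minus minimum fluorescence over baseline after thallium stimulus; more negative B-score means stronger Kir2.1 block with less thallium influx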
KCNK3 block: human KCNK3 channel inhibition, primary screen; B-score at 10 µM; actives 0.84% (n = 340,000); O14649; CHO-KCNK3 thallium flux, FluxOR fluorescence; stronger effect = lower value; AID 602410;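 active = B-score under library mean minus 4 SD, starting fluorescence ratio at most library mean plus 5 SD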;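 also: more negative B-score means stronger inhibition of thallium flux through KCNK3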
KCNQ1 act: human KCNQ1 channel potentiation or activation; P51787; CHO-K1 KCNQ1, thallium flux FluxOR fluorescence; stronger effect = higher value; actives 0.35% (n = 310,000); B-score at 10 µM;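 active = fluorescence ratio B-score, a plate-corrected score, at least three library SD, with initial intensity B-score within 5 SD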
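System: Stable KCNQ1 CHO-K1 line | Incubation: 90 min dye loading and 20 min compound exposure, both at room temperature | Measure: Ratio B score | Medium: Assay buffer for compound exposure, DMSO matched across wells | Compound dosing: Single-concentration screen | Probe or stimulus: K+/Tl+ depolarizing stimulus | Measured by: Kinetic FluxOR fluorescence, 10 s baseline plus 110 s post-stimulus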
KCNQ1 inh: inhibitors of human KCNQ1 potassium channel | P51787 | CHO-K1 KCNQ1, FluxOR thallium flux fluorescence; stronger effect = higher value | B-score at 10 µM | actives 1.3% (n = 310,000) | AID 2642;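 active = compounds whose thallium flux B-score, printed positive for inhibition, exceeds three library SD while starting fluorescence stays within three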;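 also: channel opened by potassium depolarization with thallium stimulus after 20 min compound exposure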
KCNK9 inh: human KCNK9 channel inhibition; Q9NPC2; HEK293 KCNK9, FluxOR thallium flux fluorescence; stronger effect = lower value; B-score at 10 µM; actives 1.2% (n = 310,000);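 active = ratio B-score over 3 SD below the library mean, with starting fluorescence within 5 SD of its mean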;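 also: negative B-score means less thallium flux so channel inhibition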
hERG protect: shields human hERG channel from block by proarrhythmic agents; activation (rescue from dofetilide block), less the hit threshold, % at 10 µM; AID 1511; CHO-hERG, FluxOR thallium flux, dofetilide IC70 present; Q12809; actives 0.51% (n = 310,000);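 active = activation above the mean of controls blocked by dofetilide plus 5 SD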;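 also: thallium influx through hERG after potassium depolarization seen as dye fluorescence rise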
KCNQ1 inh valid: human KCNQ1 channel inhibition, validation assay. shares compounds with KCNQ1 inh. KCNQ1 cell line, FluxOR thallium flux fluorescence. inhibition, % at 10 µM. actives 93% (n = 1,600);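 active = primary screen active, with duplicate mean exceeding buffer control mean plus 3 SD of buffer wells, cut at about 28% in these data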
CHO Tl flux: activity in parental CHO cells lacking KCNQ1; shares compounds with KCNQ1 inh; parental CHO-K1, FluxOR thallium flux fluorescence ratio; stronger effect = lower value; zero means no signal rise above baseline; fluorescence ratio (Tl flux) at 10 µM; actives 21% (n = 1,600); AID 588366;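 active = mean of duplicate thallium-flux fluorescence ratios in parental host cells more than 5 SD below the buffer control mean, cut at about 0.38 in these data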;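 also: ratio is peak minus minimum fluorescence divided by baseline fluorescence; actives read low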
KCNQ1 APC inh: blocks human KCNQ1 current in automated patch clamp. calls only at 10 µM. AID 624120. actives 20% (n = 490). KCNQ1-CHO cells. shares compounds with KCNQ1 inh;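 active = KCNQ1 current drop exceeding 3 SD of negative control wells, seen in both duplicate runs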;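 also: steady state current during a 2 s step from -80 to +40 mV; negative values mean current inhibition and positive values mean potentiation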
KCNQ2 inh: selectivity of KCNQ1 inhibitors: inhibition of rat KCNQ2 channel; shares compounds with KCNQ1 inh; KCNQ2 cells, FluxOR thallium flux fluorescence; inhibition, % at 10 µM; actives 71% (n = 1,600);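 active = mean percent inhibition of the KCNQ2 thallium signal more than 5 SD above the buffer-only control wells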;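 also: KCNQ2 expressed in CHO cells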
KCNQ1-KCNE1 inh: KCNQ1 inhibitor that also blocks human KCNQ1/KCNE1 channel; inhibition, % at 10 µM; AID 652147; actives 77% (n = 1,600); KCNQ1/KCNE1 cells, FluxOR thallium flux fluorescence; shares compounds with KCNQ1 inh;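 active = mean percent inhibition of duplicate wells above the buffer-only control mean plus 3 SD of those controls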
Each line names hits and unclear results; the compound was inactive in the other large screens (follow-up assays come after a bar, where shown).

CCOC(=O)C1(CC2CC2)CCN(Cc2cnc(-c3ccccc3C)nc2)CC1	KCNQ1 inh 7 | KCNQ1 inh valid inactive | CHO Tl flux inactive | KCNQ2 inh 78% | KCNQ1-KCNE1 inh inactive
Cc1ccc(S(=O)(=O)Nc2ccccc2CNc2ccc(Br)cn2)cc1	KCNQ1 inh 7, KCNK9 inh -7.56 | KCNQ1 inh valid 109.0 | CHO Tl flux 0.373 | KCNQ2 inh 103.0% | KCNQ1-KCNE1 inh 151.5%
CCN1/C(=C\c2ccc3cc(C)ccc3[n+]2CC)Sc2cc(C)c(C)cc21	KCNQ1 inh 17 | KCNQ1 inh valid 169.5 | CHO Tl flux 0.259 | KCNQ2 inh inactive | KCNQ1-KCNE1 inh inactive
CCOC(=O)c1c(C)[nH]c(C(=O)C(C)OC(=O)c2cccc(OCc3c(C)noc3C)c2)c1C (stereo not drawn)	KCNK3 block -12, KCNQ1 inh 17 | KCNQ1 inh valid 127 | CHO Tl flux inactive | KCNQ1 APC inh inactive | KCNQ2 inh 109% | KCNQ1-KCNE1 inh 138%
O=S(=O)(NCCSCc1ccc(Cl)cc1Cl)c1ccc2c(c1)OCCO2	KCNK3 block -9.1, KCNQ1 inh 7 | KCNQ1 inh valid 129 | CHO Tl flux inactive | KCNQ1 APC inh inactive | KCNQ2 inh 96% | KCNQ1-KCNE1 inh 144%
Cc1ccc(NC(=O)CN2C(=O)S/C(=C/c3ccc(-c4cc(C(=O)O)ccc4C)o3)C2=O)cc1C	none
CCc1noc(C)c1C(=O)N1CCCSC1=Nc1ccccc1	KCNQ1 inh 8 | KCNQ1 inh valid 101 | CHO Tl flux inactive | KCNQ1 APC inh active | KCNQ2 inh 59% | KCNQ1-KCNE1 inh 66%
COc1ccc(Cl)cc1NS(=O)(=O)c1cn(C)nc1C	none
CCOC(=O)c1c(C)[nH]c(C)c1C(=O)CSc1nc2ccccc2c(=O)n1-c1ccc(C)cc1	KCNQ1 inh 6 | KCNQ1 inh valid 58 | CHO Tl flux inactive | KCNQ2 inh inactive | KCNQ1-KCNE1 inh 58%
Cc1c(C(=O)Nc2ccc(S(=O)(=O)N3CCOCC3)cc2)cccc1[N+](=O)[O-]	none
N#Cc1cc([N+](=O)[O-])ccc1NC(=O)CSc1n[nH]c(=O)[nH]c1=O	none (no result: Kir21 block, KCNQ1 act, KCNQ1 inh, KCNK9 inh, hERG protect)
CCSc1nc2ccccc2n1Cc1ccccc1F	none
Cc1ccc(C(C)C)c(OCCNS(C)(=O)=O)c1	none
O=S(=O)(NC1=NCCC1)c1cccc(NC(=S)NCCc2ccccc2)c1	none
CCOc1cc(C2Nc3ccccc3C(=O)N2c2ccccc2)c(Br)cc1OCC(=O)O (stereo not drawn)	none
CCC(=O)N(CCc1ccccc1)Cc1cc2cc3c(cc2[nH]c1=O)OCO3	none
CCC(C(=O)OCC(=O)Nc1cc(Cl)cc(Cl)c1)c1ccccc1 (stereo not drawn)	KCNQ1 inh 11 | KCNQ1 inh valid 114 | CHO Tl flux 0.34 | KCNQ2 inh 114% | KCNQ1-KCNE1 inh 52%
Cc1cc(C)c(S(=O)(=O)n2ccc3ccccc32)c(C)c1	KCNQ1 inh 9 | KCNQ1 inh valid 106 | CHO Tl flux 0.38 | KCNQ2 inh 116% | KCNQ1-KCNE1 inh 142%
Cn1c(=O)c2[nH]c(-c3ccccc3)c(O)c2n(C)c1=O	KCNQ1 inh 7 | KCNQ1 inh valid 45.0 | CHO Tl flux inactive | KCNQ2 inh inactive | KCNQ1-KCNE1 inh 91.0%
Cc1ccc(C(=O)C[n+]2ccc3ccccc3c2)cc1	none
O=C(Nc1ccccc1F)Nc1cccc2ccc(O)cc12	KCNQ1 inh 9 | KCNQ1 inh valid 80 | CHO Tl flux inactive | KCNQ2 inh 64% | KCNQ1-KCNE1 inh inactive
